Reference: ChEMBL document CHEMBL3120060, “Synthesis, in vitro anticancer evaluation and in silico studies of novel imidazo[2,1-b]thiazole derivatives bearing pyrazole moieties” (2014)

Columns and labels:
Assay type in all cases: functional
OVCAR-8 = assay: Cytotoxicity against human OVCAR8 cells assessed as cell growth at 10 uM after 48 hrs by SRB assay; details: OVCAR-8, 48 h, read-out: Activity
Outline: (§1)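 NCI-60 single-dose screen. Cell lines grown in RPMI 1640 with 5% FBS and 2 mM L-glutamine, plated at 5000–40,000 cells/well according to doubling time, then preincubated 24 h at 37 °C in 5% CO2. Compounds dissolved in DMSO, tested at 10^-5 M for 48 h. Adherent cells fixed with cold TCA (10% final) and stained with 0.4% SRB in 1% acetic acid. Growth expressed as percent of untreated control.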

SNB-75 = assay: Cytotoxicity against human SNB75 cells assessed as cell growth at 10 uM after 48 hrs by SRB assay; details: SNB-75, 48 h, read-out: Activity; outline: as §1
HL-60(TB) = assay: Cytotoxicity against human HL-60(TB) cells assessed as cell growth at 10 uM after 48 hrs by SRB assay; details: HL-60, 48 h, read-out: Activity
Outline: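 NCI-60 single-dose screen: cells grown in RPMI 1640 with 5% FBS and 2 mM L-glutamine, plated at 5000–40,000 cells/well, preincubated 24 h at 37 °C, 5% CO2. Compound dissolved in DMSO, tested at 10^-5 M for 48 h. Cells TCA-fixed, sulforhodamine B stained. Growth expressed as percent of untreated control, referenced to time-zero plates.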

HOP-62 = assay: Cytotoxicity against human HOP62 cells assessed as cell growth at 10 uM after 48 hrs by SRB assay; details: HOP-62, 48 h, read-out: Activity; outline: as §1
[1] = Cytotoxicity against human NCI-ADR-RES cells assessed as cell growth at 10 uM after 48 hrs by SRB assay; details: read-out: Activity; outline: as §1
KM12 = assay: Cytotoxicity against human KM12 cells assessed as cell growth at 10 uM after 48 hrs by SRB assay; details: KM12, 48 h, read-out: Activity; outline: as §1
CCRF-CEM = assay: Cytotoxicity against human CCRF-CEM cells assessed as cell growth at 10 uM after 48 hrs by SRB assay; details: read-out: Activity; outline: as §1
UACC-62 = assay: Cytotoxicity against human UACC62 cells assessed as cell growth at 10 uM after 48 hrs by SRB assay; details: UACC-62, 48 h, read-out: Activity
Outline: (§2)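 NCI-60 single-dose screen at 10^-5 M. Adherent lines are grown in RPMI 1640 with 5% FBS and 2 mM L-glutamine, seeded at 5000–40,000 cells/well by doubling time, and preincubated 24 h at 37 °C in 5% CO2. Drug is added from DMSO stock diluted in medium, then 48 h. Cells are fixed in cold TCA (final 10%) for 60 min and stained with 0.4% SRB in 1% acetic acid. Growth is expressed as % of untreated control using time-zero plates.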

DU-145 = assay: Cytotoxicity against human DU145 cells assessed as cell growth at 10 uM after 48 hrs by SRB assay; details: DU-145, 48 h, read-out: Activity; outline: as §1
HOP-92 = assay: Cytotoxicity against human HOP92 cells assessed as cell growth at 10 uM after 48 hrs by SRB assay; details: HOP-92, 48 h, read-out: Activity; outline: as §1
[2] = Cytotoxicity against human OVCAR5 cells assessed as cell growth at 10 uM after 48 hrs by SRB assay; details: OVCAR-5, 48 h, read-out: Activity; outline: as §1
MDA-MB-231 = assay: Cytotoxicity against human MDA-MB-231 cells assessed as cell growth at 10 uM after 48 hrs by SRB assay; details: MDA-MB-231, 48 h, read-out: Activity; outline: as §1
HCT-116 = assay: Cytotoxicity against human HCT116 cells assessed as cell growth at 10 uM after 48 hrs by SRB assay; details: HCT-116, 48 h, read-out: Activity; outline: as §1
NCI-H460 = assay: Cytotoxicity against human NCI-H460 cells assessed as cell growth at 10 uM after 48 hrs by SRB assay; details: NCI-H460, 48 h, read-out: Activity; outline: as §1
MOLT-4 = assay: Cytotoxicity against human MOLT4 cells assessed as cell growth at 10 uM after 48 hrs by SRB assay; details: MOLT-4, 48 h, read-out: Activity; outline: as §1
[3] = Cytotoxicity against human Hs578T cells assessed as cell growth at 10 uM after 48 hrs by SRB assay; details: Hs-578T, read-out: Activity; outline: as §1
T47D = assay: Cytotoxicity against human T47D cells assessed as cell growth at 10 uM after 48 hrs by SRB assay; details: read-out: Activity; outline: as §2
SK-MEL-5 = assay: Cytotoxicity against human SK-MEL-5 cells assessed as cell growth at 10 uM after 48 hrs by SRB assay; details: SK-MEL-5, 48 h, read-out: Activity; outline: as §1
SW-620 = assay: Cytotoxicity against human SW620 cells assessed as cell growth at 10 uM after 48 hrs by SRB assay; details: SW-620, 48 h, read-out: Activity; outline: as §2
NCI-H522 = assay: Cytotoxicity against human NCI-H522 cells assessed as cell growth at 10 uM after 48 hrs by SRB assay; details: NCI-H522, 48 h, read-out: Activity; outline: as §1
SNB-19 = assay: Cytotoxicity against human SNB19 cells assessed as cell growth at 10 uM after 48 hrs by SRB assay; details: SNB-19, 48 h, read-out: Activity; outline: as §1
Malme-3M = assay: Cytotoxicity against human MALME-3M cells assessed as cell growth at 10 uM after 48 hrs by SRB assay; details: read-out: Activity; outline: as §1
NCI-H23 = assay: Cytotoxicity against human NCI-H23 cells assessed as cell growth at 10 uM after 48 hrs by SRB assay; details: NCI-H23, 48 h, read-out: Activity; outline: as §1
MDA-MB-435 = assay: Cytotoxicity against human MDA-MB-435 cells assessed as cell growth at 10 uM after 48 hrs by SRB assay; details: MDA-MB-435, 48 h, read-out: Activity; outline: as §1
SN12C = assay: Cytotoxicity against human SN12C cells assessed as cell growth at 10 uM after 48 hrs by SRB assay; details: read-out: Activity; outline: as §1
SF-268 = assay: Cytotoxicity against human SF268 cells assessed as cell growth at 10 uM after 48 hrs by SRB assay; details: SF-268, 48 h, read-out: Activity; outline: as §1
[4] = Cytotoxicity against human OVCAR4 cells assessed as cell growth at 10 uM after 48 hrs by SRB assay; details: OVCAR-4, 48 h, read-out: Activity; outline: as §1
TK-10 = assay: Cytotoxicity against human TK10 cells assessed as cell growth at 10 uM after 48 hrs by SRB assay; details: TK-10, 48 h, read-out: Activity; outline: as §2

| SMILES | growth at 10 µM (OVCAR-8) [%] | growth at 10 µM (SNB-75) [%] | growth at 10 µM (HL-60(TB)) [%] | growth at 10 µM (HOP-62) [%] | growth at 10 µM [1] [%] | growth at 10 µM (KM12) [%] | growth at 10 µM (CCRF-CEM) [%] | growth at 10 µM (UACC-62) [%] | growth at 10 µM (DU-145) [%] | growth at 10 µM (HOP-92) [%] | growth at 10 µM [2] [%] | growth at 10 µM (MDA-MB-231) [%] | growth at 10 µM (HCT-116) [%] | growth at 10 µM (NCI-H460) [%] | growth at 10 µM (MOLT-4) [%] | growth at 10 µM [3] [%] | growth at 10 µM (T47D) [%] | growth at 10 µM (SK-MEL-5) [%] | growth at 10 µM (SW-620) [%] | growth at 10 µM (NCI-H522) [%] | further results |
| --- | --- | --- | --- | --- | --- | --- | --- | --- | --- | --- | --- | --- | --- | --- | --- | --- | --- | --- | --- | --- | --- |
| O=C1CC(=O)N(c2cn3c(-c4ccccc4)csc3n2)N1 | 89.8 | 63.1 | 120 | 85.9 | 94.3 | 101 | 98.7 | 85 | 106 | 63.5 | 104 | 85.7 | 95.5 | 104 | 101 | 101 | 82.7 | 89.6 | 107 | 74.9 | growth at 10 µM (SNB-19): 91%; growth at 10 µM (Malme-3M): 141%; growth at 10 µM (NCI-H23): 91.5%; growth at 10 µM (MDA-MB-435): 99.9%; growth at 10 µM (SN12C): 92.2%; growth at 10 µM (SF-268): 99.5%; growth at 10 µM [4]: 81.2%; growth at 10 µM (TK-10): 131% |
| O=C1CN2C(c3ccc(Cl)cc3)=CSC2=N1 | 96 | 75.8 | 94.2 | 107 | 102 | 100 | 91.5 | 88.7 | 102 | 111 | 97 | 102 | 97.1 | 106 | 79.1 | 111 | 92.1 | 105 | 101 | 87.5 | growth at 10 µM (SNB-19): 100%; growth at 10 µM (Malme-3M): 99.3%; growth at 10 µM (NCI-H23): 104%; growth at 10 µM (MDA-MB-435): 87.8%; growth at 10 µM (SN12C): 94.9%; growth at 10 µM (SF-268): 100%; growth at 10 µM [4]: 90.3%; growth at 10 µM (TK-10): 79.9% |
| O=C1CN2C(c3ccccc3)=CSC2=N1 | 97.9 | 61 | 114 | 93.6 | 99.6 | 111 | 96.3 | 90.3 | 112 | 78 | 113 | 96.7 | 97.6 | 105 | 95.4 | 103 | 84.4 | 99.8 | 94.8 | 94.3 | growth at 10 µM (SNB-19): 99.7%; growth at 10 µM (Malme-3M): 102%; growth at 10 µM (NCI-H23): 94.9%; growth at 10 µM (MDA-MB-435): 95.1%; growth at 10 µM (SN12C): 91.5%; growth at 10 µM (SF-268): 110%; growth at 10 µM [4]: 97.7%; growth at 10 µM (TK-10): 125% |
| Cc1ccc(-c2csc3nc(-n4nc(C)cc4C)cn23)cc1 | 96 | 85.9 | 106 | 104 | 98.5 | 108 | 96 | 90.5 | 116 | 78 | 113 | 88.8 | 97 | 102 | 98.4 | 97 | 98.2 | 98.9 | 106 | 91.8 | growth at 10 µM (SNB-19): 100%; growth at 10 µM (Malme-3M): 114%; growth at 10 µM (NCI-H23): 93.3%; growth at 10 µM (MDA-MB-435): 94.6%; growth at 10 µM (SN12C): 98.1%; growth at 10 µM (SF-268): 112%; growth at 10 µM [4]: 97.8%; growth at 10 µM (TK-10): 141% |
| Cc1ccc(-c2csc3nc(N4NC(=O)CC4=O)cn23)cc1 | 99.3 | 73.3 | 107 | 105 | 108 | 115 | 95.6 | 91.8 | 118 | 75.1 | 108 | 104 | 108 | 111 | 90.3 | 107 | 85.7 | 95.9 | 103 | 95.9 | growth at 10 µM (SNB-19): 102%; growth at 10 µM (Malme-3M): 118%; growth at 10 µM (NCI-H23): 96.9%; growth at 10 µM (MDA-MB-435): 90%; growth at 10 µM (SN12C): 104%; growth at 10 µM (SF-268): 106%; growth at 10 µM [4]: 99.1%; growth at 10 µM (TK-10): 139% |
| CC1=NN(c2cn3c(-c4ccccc4)csc3n2)C(=O)C1 | 105 | 59.4 | 89.2 | 95.3 | 92.5 | 102 | 95.9 | 91.1 | 106 | 66.5 | 96.7 | 89.9 | 96.5 | 107 | 84.4 | 106 | 89.4 | 102 | 104 | 89.2 | growth at 10 µM (SNB-19): 90.8%; growth at 10 µM (Malme-3M): 107%; growth at 10 µM (NCI-H23): 91.6%; growth at 10 µM (MDA-MB-435): 92.9%; growth at 10 µM (SN12C): 96%; growth at 10 µM (SF-268): 99.3%; growth at 10 µM [4]: 98%; growth at 10 µM (TK-10): 125% |
| Cc1cc(C)n(-c2cn3c(-c4ccccc4)csc3n2)n1 | 95.9 | 64.1 | 105 | 91.4 | 95.5 | 104 | 95.4 | 89.4 | 105 | 86 | 95.4 | 86.3 | 101 | 104 | 93.9 | 106 | 87.2 | 94.2 | 102 | 88.4 | growth at 10 µM (SNB-19): 96.5%; growth at 10 µM (Malme-3M): 94.1%; growth at 10 µM (NCI-H23): 95.4%; growth at 10 µM (MDA-MB-435): 96.9%; growth at 10 µM (SN12C): 96.5%; growth at 10 µM (SF-268): 98.4%; growth at 10 µM [4]: 93%; growth at 10 µM (TK-10): 124% |
